Measurements as given in ChEMBL document CHEMBL2401649, “Cyclic enkephalins with a diversely substituted guanidine bridge or a thiourea bridge: synthesis, biological and structural evaluations” (J Med Chem, 2013).

Tests used:
Mu-type opioid receptor [1] = target: T1, Mu-type opioid receptor (Rattus norvegicus, UniProt P33535); experiment: Agonist activity at mu opioid receptor in rat brain membranes assessed as stimulation of [35S]GTPgammaS binding after 60 mins in presence of GDP; format: functional, cell membranes
T1 sequence (P33535 whole entry): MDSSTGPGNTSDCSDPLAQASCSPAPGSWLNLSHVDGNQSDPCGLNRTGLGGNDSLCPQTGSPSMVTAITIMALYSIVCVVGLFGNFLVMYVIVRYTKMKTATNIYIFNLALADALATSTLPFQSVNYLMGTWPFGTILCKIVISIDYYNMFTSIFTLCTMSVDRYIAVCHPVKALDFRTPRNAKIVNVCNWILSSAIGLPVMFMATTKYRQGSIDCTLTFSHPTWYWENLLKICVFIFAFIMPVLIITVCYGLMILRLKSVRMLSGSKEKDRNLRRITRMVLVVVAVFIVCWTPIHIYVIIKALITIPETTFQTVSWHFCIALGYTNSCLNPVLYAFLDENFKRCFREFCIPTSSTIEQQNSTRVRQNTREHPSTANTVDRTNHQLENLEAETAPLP

[2] = target: Delta-type opioid receptor (Rattus norvegicus, UniProt P33533); experiment: Displacement of [3H]-DIDI from delta opioid receptor in Wistar rat brain membranes after 45 mins by liquid scintillation counting analysis; format: cell membranes, Membrane
Chain of Delta-type opioid receptor (P33533 whole entry): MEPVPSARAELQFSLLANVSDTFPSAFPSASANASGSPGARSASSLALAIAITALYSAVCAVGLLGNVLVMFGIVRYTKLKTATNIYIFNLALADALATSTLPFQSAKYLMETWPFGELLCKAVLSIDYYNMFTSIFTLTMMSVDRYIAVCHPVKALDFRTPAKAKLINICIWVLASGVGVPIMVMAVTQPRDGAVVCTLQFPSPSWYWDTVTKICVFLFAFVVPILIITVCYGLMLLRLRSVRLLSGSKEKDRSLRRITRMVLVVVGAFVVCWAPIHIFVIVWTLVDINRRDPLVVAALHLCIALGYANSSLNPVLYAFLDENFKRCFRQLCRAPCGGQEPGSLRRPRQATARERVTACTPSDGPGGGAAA

Rattus norvegicus = organism: Rattus norvegicus; experiment: Selectivity ratio of Ki for delta opioid receptor in Wistar rat brain membranes to Ki for mu opioid receptor in Wistar rat brain membranes; format: cell membranes; details: Membrane
Mu-type opioid receptor [3] = target: T1, Mu-type opioid receptor; experiment: Displacement of [3H]-DAMGO from mu opioid receptor in Wistar rat brain membranes after 45 mins by liquid scintillation counting analysis; format: cell membranes, Membrane
[4] = target: Kappa-type opioid receptor (Cavia porcellus, UniProt P41144); experiment: Displacement of [3H]-U69,593 from kappa opioid receptor in guinea pig brain membranes after 2 hrs by liquid scintillation counting analysis; format: cell membranes, Membrane
Chain of Kappa-type opioid receptor (P41144 whole entry): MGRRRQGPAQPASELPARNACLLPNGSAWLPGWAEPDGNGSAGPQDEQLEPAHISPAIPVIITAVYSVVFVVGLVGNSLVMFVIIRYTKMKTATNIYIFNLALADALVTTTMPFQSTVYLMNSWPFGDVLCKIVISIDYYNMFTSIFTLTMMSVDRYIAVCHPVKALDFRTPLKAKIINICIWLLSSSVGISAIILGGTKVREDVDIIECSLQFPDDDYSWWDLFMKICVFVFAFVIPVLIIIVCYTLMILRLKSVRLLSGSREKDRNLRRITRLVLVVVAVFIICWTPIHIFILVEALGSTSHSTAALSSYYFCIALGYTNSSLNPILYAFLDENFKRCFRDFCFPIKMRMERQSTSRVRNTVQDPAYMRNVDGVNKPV
Summary of the method: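 Guinea pig brain membranes incubated 2 h at 0 °C with 0.80 nM [3H]U69,593 plus competitor. IC50 taken from log-dose displacement curves.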

Mu-type opioid receptor [5] = target: Mu-type opioid receptor (Cavia porcellus, UniProt P97266); experiment: Agonist activity at mu opioid receptor in guinea pig ileum; format: tissue-based
Chain of Mu-type opioid receptor (Cavia porcellus, UniProt P97266) (P97266 whole entry): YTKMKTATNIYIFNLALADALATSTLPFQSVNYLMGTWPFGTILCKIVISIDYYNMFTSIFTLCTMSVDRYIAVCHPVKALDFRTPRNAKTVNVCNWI
Summary of the method: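 Isolated guinea pig ileum (MOR) and mouse vas deferens (DOR) bioassays; Leu-enkephalin dose-response curve run as standard on each preparation, test IC50 values normalized to it.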

| Compound | EC50 (Mu-type opioid receptor [1]; read-out: EC50) | EC50 (Mu-type opioid receptor [1]; read-out: pEC50 (converted)) | IC50 [2] | Ki [2] | Ratio Ki (Rattus norvegicus) | IC50 (Mu-type opioid receptor [3]) | Ki (Mu-type opioid receptor [3]) | Ki [4] | IC50 (Mu-type opioid receptor [5]) |
| --- | --- | --- | --- | --- | --- | --- | --- | --- | --- |
| CN(C)/C1=N/C[C@@H](C(N)=O)NC(=O)[C@H](Cc2ccccc2)NC(=O)CNC(=O)[C@H](NC(=O)[C@@H](N)Cc2ccc(O)cc2)CN1 | 1830 nM | – | – | – | – | – | – | – | – |
| CC(C)C[C@@H]1NC(=O)[C@H](Cc2ccccc2)NC(=O)CNC(=O)[C@H](NC(=O)[C@@H](N)Cc2ccc(O)cc2)CCCN/C(N2CCCC2)=N\CCC[C@@H](C(N)=O)NC1=O | 8000 nM | 8130 nM | 832 nM | 628 nM | 3.6 | 234 nM | 175 nM | – | – |
| CN/C1=N/C[C@@H](C(N)=O)NC(=O)[C@H](Cc2ccccc2)NC(=O)CNC(=O)[C@H](NC(=O)[C@@H](N)Cc2ccc(O)cc2)CN1 (stereo in doubt; 10b) | – | 1620 nM | – | – | – | – | – | – | – |
| NC(=O)[C@@H]1C/N=C(/N2CCCC2)NC[C@@H](NC(=O)[C@@H](N)Cc2ccc(O)cc2)C(=O)NCC(=O)N[C@@H](Cc2ccccc2)C(=O)N1 (stereo in doubt; 13a) | – | 1070 nM | – | – | – | – | – | > 500 nM | – |
| NC(=O)[C@@H]1CNC(=S)NC[C@@H](NC(=O)[C@@H](N)Cc2ccc(O)cc2)C(=O)NCC(=O)N[C@@H](Cc2ccccc2)C(=O)N1 (stereo in doubt; 7a) | – | – | – | – | – | – | – | – | 1.76 nM |
| CN/C1=N/C[C@@H](C(N)=O)NC(=O)[C@H](Cc2ccccc2)NC(=O)CNC(=O)[C@H](NC(=O)[C@@H](N)Cc2ccc(O)cc2)CN1 (stereo in doubt; 10a) | – | 282 nM | – | – | – | – | – | – | – |
| NC(=O)[C@@H]1C/N=C(/N2CCCCC2)NC[C@@H](NC(=O)[C@@H](N)Cc2ccc(O)cc2)C(=O)NCC(=O)N[C@@H](Cc2ccccc2)C(=O)N1 (stereo in doubt; 14b) | – | 4170 nM | 4900 nM | – | – | – | – | – | – |
| CC(C)C[C@@H]1NC(=O)[C@H](Cc2ccccc2)NC(=O)CNC(=O)[C@H](NC(=O)[C@@H](N)Cc2ccc(O)cc2)CCCN/C(N)=N\CCC[C@@H](C(N)=O)NC1=O | 3010 nM | – | 145 nM | 108 nM | 5.9 | 25.1 nM | 18.4 nM | > 500 nM | – |
| CC(C)C[C@@H]1NC(=O)[C@H](Cc2ccccc2)NC(=O)CNC(=O)[C@H](NC(=O)[C@@H](N)Cc2ccc(O)cc2)CCCNC(=S)NCCC[C@@H](C(N)=O)NC1=O | 589 nM | 603 nM | 97.7 nM | 75.7 nM | 8.3 | 12.3 nM | 9.1 nM | – | – |
| NC(=O)[C@@H]1C/N=C(/N2CCCC2)NC[C@@H](NC(=O)[C@@H](N)Cc2ccc(O)cc2)C(=O)NCC(=O)N[C@@H](Cc2ccccc2)C(=O)N1 (stereo in doubt; 13b) | – | 2820 nM | – | – | – | – | – | > 500 nM | – |
| CC(C)C[C@@H]1NC(=O)[C@H](Cc2ccccc2)NC(=O)CNC(=O)[C@H](NC(=O)[C@@H](N)Cc2ccc(O)cc2)CCCN/C(N(C)C)=N\CCC[C@@H](C(N)=O)NC1=O | 1520 nM | 1550 nM | 195 nM | 146 nM | 10.2 | 19.5 nM | 14.3 nM | > 500 nM | – |
| C/N=C1/NCCC[C@@H](C(N)=O)NC(=O)[C@H](CC(C)C)NC(=O)[C@H](Cc2ccccc2)NC(=O)CNC(=O)[C@H](NC(=O)[C@@H](N)Cc2ccc(O)cc2)CCCN1 | 1230 nM | – | 245 nM | 185 nM | 10.3 | 24 nM | 17.9 nM | > 300 nM | – |
| NC(=O)[C@@H]1C/N=C(/N2CCCCC2)NC[C@@H](NC(=O)[C@@H](N)Cc2ccc(O)cc2)C(=O)NCC(=O)N[C@@H](Cc2ccccc2)C(=O)N1 (stereo in doubt; 14a) | – | 1450 nM | – | – | – | – | – | – | 398 nM |
| NC(=O)[C@@H]1C/N=C(/N2CCCC2)NC[C@@H](NC(=O)[C@@H](N)Cc2ccc(O)cc2)C(=O)NCC(=O)N[C@@H](Cc2ccccc2)C(=O)N1 (stereo in doubt; 13c) | – | 4790 nM | – | – | – | – | – | > 500 nM | – |
| NC(=O)[C@@H]1C/N=C(/N2CCCCC2)NC[C@@H](NC(=O)[C@@H](N)Cc2ccc(O)cc2)C(=O)NCC(=O)N[C@@H](Cc2ccccc2)C(=O)N1 (stereo in doubt; 14c) | – | 7590 nM | – | 3500 nM | – | – | – | – | – |
| CS/C1=N/CCC[C@@H](C(N)=O)NC(=O)[C@H](CC(C)C)NC(=O)[C@H](Cc2ccccc2)NC(=O)CNC(=O)[C@H](NC(=O)[C@@H](N)Cc2ccc(O)cc2)CCCN1 | 652 nM | 661 nM | 251 nM | 191 nM | 9.1 | 28.8 nM | 21 nM | – | – |
